Data published in the M2OR odorant receptor database.
Positions count from the first letter of the chain named.

Tests used:
Details in all cases: stereoisomer not certain
OR2A1 T73A R74C S168C = tested on: T1, OR2A1 T73A R74C S168C
T1 sequence (whole entry): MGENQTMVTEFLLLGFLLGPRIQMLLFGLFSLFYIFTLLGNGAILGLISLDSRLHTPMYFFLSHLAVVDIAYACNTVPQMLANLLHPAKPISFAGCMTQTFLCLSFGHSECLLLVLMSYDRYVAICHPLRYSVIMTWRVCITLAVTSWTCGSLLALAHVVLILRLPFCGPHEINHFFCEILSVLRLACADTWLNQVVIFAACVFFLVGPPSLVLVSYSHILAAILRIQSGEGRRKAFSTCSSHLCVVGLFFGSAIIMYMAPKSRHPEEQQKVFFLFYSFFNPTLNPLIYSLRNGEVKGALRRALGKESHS
Summary of the method: (§1)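 Whether a receptor–molecule pair is responsive (active) rests on the original authors' judgment that its measured signal was statistically different from baseline. Pairs without that judgment are non-responsive (inactive). Sources used varied assay methods, commonly transient luciferase assays in mammalian cell lines.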

OR2A12 (Homo sapiens) = target: T2, OR2A12 (Homo sapiens) (UniProt Q8NGT7)
T2 sequence (whole entry): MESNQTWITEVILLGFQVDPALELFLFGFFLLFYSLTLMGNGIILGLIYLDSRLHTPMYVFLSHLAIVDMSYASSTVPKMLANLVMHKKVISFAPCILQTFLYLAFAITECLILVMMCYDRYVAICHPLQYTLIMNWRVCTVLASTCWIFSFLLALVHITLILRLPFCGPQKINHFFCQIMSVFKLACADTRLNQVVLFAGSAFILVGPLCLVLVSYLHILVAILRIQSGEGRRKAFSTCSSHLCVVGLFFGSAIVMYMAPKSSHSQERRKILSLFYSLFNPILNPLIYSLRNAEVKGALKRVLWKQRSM
Summary of the method: as §1

OR2A14 (Homo sapiens) = target: T3, OR2A14 (Homo sapiens) (UniProt Q96R47)
T3 sequence (whole entry): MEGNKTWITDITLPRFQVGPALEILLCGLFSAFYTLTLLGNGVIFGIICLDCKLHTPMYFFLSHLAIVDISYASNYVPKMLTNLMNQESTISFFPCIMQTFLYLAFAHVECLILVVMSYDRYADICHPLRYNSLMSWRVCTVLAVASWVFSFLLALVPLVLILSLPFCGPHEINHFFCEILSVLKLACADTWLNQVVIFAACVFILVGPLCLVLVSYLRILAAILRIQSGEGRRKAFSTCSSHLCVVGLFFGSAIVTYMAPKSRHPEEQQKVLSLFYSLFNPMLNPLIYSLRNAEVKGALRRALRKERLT
Summary of the method: as §1

OR2A2 (Homo sapiens) = target: T4, OR2A2 (Homo sapiens) (UniProt Q6IF42)
T4 sequence (whole entry): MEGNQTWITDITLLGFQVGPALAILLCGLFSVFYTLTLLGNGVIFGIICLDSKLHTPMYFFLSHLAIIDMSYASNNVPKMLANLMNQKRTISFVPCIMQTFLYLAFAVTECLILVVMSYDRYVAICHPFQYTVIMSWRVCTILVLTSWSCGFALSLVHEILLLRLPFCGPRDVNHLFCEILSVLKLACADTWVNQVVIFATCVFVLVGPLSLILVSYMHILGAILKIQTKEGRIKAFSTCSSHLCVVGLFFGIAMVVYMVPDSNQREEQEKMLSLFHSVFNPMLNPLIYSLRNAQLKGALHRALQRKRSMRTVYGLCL
Summary of the method: as §1

OR2A25 (Homo sapiens) = target: T5, OR2A25 (Homo sapiens) (UniProt A4D2G3)
T5 sequence (whole entry): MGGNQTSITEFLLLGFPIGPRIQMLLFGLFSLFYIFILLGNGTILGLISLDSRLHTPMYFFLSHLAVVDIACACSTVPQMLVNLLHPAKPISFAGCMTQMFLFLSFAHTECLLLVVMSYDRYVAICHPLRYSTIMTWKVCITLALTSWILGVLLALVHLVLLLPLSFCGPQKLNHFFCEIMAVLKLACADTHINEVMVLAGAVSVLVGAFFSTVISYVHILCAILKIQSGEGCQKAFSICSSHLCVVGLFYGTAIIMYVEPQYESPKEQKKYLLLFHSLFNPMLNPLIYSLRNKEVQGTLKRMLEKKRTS
Summary of the method: as §1

OR2A2 = tested on: T6, OR2A2
T6 sequence (whole entry): T4 sequence (whole entry) with F280L
Summary of the method: as §1

OR2A4 (Homo sapiens) = target: T7, OR2A4 (Homo sapiens) (UniProt O95047)
T7 sequence (whole entry): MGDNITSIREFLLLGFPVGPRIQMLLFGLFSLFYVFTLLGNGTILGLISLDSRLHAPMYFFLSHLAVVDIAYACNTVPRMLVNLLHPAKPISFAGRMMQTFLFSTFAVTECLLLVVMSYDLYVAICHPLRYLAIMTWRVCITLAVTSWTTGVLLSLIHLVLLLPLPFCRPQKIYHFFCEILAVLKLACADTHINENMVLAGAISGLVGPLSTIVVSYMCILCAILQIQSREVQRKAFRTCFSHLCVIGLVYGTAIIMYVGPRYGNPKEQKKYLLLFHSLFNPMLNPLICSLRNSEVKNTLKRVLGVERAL
Summary of the method: as §1

OR2A5 (Homo sapiens) = target: T8, OR2A5 (Homo sapiens) (UniProt Q96R48)
T8 sequence (whole entry): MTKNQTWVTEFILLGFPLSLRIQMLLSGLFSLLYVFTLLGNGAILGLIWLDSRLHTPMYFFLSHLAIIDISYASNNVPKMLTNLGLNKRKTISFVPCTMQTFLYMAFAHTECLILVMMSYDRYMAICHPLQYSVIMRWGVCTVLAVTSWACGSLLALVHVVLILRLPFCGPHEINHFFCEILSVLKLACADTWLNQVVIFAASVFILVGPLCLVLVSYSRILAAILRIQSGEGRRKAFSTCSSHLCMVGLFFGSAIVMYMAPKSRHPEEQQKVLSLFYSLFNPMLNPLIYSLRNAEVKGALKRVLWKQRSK
Summary of the method: as §1

OR2A5 I126V A202S A255T = tested on: T9, OR2A5 I126V A202S A255T
T9 sequence (whole entry): T8 sequence (whole entry) with I126V, A202S, A255T
Summary of the method: as §1

OR2A7 (Homo sapiens) = target: T10, OR2A7 (Homo sapiens) (UniProt Q96R45)
T10 sequence (whole entry): T7 sequence (whole entry) with R9T, R238C, V250F
Summary of the method: as §1

OR2A7 = tested on: T11, OR2A7
T11 sequence (whole entry): T7 sequence (whole entry) with R238C, V250F
Summary of the method: as §1

OR2AE1 (Homo sapiens) = target: T12, OR2AE1 (Homo sapiens) (UniProt Q8NHA4)
T12 sequence (whole entry): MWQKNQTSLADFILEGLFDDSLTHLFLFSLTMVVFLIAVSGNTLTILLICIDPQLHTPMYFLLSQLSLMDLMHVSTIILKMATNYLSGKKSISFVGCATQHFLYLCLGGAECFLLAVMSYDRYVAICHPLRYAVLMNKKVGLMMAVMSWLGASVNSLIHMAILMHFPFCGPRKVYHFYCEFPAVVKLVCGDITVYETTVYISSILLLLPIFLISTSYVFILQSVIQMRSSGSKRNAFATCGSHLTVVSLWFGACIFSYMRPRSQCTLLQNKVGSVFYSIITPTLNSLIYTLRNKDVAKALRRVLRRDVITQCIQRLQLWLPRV
Summary of the method: as §1

OR2AG1 (Homo sapiens) = target: T13, OR2AG1 (Homo sapiens) (UniProt Q9H205)
T13 sequence (whole entry): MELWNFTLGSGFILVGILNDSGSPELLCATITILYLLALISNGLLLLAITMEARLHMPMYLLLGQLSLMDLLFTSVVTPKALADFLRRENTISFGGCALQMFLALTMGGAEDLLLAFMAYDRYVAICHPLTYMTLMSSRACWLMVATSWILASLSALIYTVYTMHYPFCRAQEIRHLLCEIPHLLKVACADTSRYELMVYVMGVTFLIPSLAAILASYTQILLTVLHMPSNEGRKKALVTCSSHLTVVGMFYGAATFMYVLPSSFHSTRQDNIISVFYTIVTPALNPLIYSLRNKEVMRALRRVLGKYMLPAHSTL
Summary of the method: as §1

OR2AG2 (Homo sapiens) = target: T14, OR2AG2 (Homo sapiens) (UniProt A6NM03)
T14 sequence (whole entry): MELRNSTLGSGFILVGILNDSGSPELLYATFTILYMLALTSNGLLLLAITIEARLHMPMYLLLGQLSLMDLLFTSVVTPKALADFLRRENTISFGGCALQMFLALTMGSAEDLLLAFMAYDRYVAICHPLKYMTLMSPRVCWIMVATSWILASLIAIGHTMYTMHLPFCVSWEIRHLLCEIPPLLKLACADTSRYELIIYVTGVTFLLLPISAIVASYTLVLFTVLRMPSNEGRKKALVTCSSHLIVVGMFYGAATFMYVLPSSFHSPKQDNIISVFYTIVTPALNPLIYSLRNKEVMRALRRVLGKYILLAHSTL
Summary of the method: as §1

OR2AK2 (Homo sapiens) = target: T15, OR2AK2 (Homo sapiens) (UniProt Q8NG84)
T15 sequence (whole entry): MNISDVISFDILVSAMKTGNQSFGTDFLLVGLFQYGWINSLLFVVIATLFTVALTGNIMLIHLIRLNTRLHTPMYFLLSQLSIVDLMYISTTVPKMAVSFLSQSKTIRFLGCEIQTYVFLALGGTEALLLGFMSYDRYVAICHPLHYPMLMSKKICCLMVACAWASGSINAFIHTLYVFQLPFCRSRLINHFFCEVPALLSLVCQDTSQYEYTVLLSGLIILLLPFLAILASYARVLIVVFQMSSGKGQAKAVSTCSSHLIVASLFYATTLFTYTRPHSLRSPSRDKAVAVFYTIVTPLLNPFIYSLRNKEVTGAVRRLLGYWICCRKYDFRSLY
Summary of the method: as §1

OR2AP1 (Homo sapiens) = target: T16, OR2AP1 (Homo sapiens) (UniProt Q8NGE2)
T16 sequence (whole entry): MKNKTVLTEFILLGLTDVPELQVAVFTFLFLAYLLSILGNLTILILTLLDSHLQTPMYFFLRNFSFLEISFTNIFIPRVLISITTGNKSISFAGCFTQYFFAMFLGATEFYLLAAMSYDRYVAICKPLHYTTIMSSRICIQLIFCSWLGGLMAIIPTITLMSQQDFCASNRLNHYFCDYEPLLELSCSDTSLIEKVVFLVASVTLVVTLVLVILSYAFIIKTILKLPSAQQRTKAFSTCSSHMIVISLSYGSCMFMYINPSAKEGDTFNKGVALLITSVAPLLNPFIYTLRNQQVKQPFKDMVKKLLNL
Summary of the method: as §1

OR2AT4 (Homo sapiens) = target: T17, OR2AT4 (Homo sapiens) (UniProt A6NND4)
T17 sequence (whole entry): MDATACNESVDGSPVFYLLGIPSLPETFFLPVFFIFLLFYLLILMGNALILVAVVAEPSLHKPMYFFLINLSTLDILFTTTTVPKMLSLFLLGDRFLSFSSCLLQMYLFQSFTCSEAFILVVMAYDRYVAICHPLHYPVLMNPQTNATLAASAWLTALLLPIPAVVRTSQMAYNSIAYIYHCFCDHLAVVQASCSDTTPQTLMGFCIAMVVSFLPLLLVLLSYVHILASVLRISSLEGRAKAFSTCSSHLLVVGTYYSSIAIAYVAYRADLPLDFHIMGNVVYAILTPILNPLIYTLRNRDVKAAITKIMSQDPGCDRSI
Summary of the method: as §1

OR2B11 (Homo sapiens) = target: T18, OR2B11 (Homo sapiens) (UniProt Q5JQS5)
T18 sequence (whole entry): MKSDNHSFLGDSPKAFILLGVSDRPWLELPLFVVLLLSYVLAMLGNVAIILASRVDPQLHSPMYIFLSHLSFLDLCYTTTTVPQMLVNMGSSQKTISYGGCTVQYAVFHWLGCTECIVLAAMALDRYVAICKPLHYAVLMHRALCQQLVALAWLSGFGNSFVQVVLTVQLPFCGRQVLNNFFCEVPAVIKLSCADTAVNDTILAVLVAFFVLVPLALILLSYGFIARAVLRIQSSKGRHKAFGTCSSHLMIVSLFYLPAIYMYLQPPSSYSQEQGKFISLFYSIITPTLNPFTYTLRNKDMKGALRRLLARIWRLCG
Summary of the method: as §1

OR2B2 (Homo sapiens) = target: T19, OR2B2 (Homo sapiens) (UniProt Q9GZK3)
T19 sequence (whole entry): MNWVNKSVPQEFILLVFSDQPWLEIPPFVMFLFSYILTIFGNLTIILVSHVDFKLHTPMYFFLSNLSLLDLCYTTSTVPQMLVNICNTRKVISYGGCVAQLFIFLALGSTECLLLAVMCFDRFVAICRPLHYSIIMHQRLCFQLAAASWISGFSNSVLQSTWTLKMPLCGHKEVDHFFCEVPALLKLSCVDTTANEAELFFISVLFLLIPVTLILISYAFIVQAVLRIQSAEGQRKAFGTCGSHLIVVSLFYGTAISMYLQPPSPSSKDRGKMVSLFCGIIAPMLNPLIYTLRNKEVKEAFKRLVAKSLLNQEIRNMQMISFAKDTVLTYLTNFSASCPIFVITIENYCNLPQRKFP
Summary of the method: as §1

Measured: odorant receptor agonist call

CC1=C(O)C(=O)OC1C (centres undefined)
inactive: all assays above
